# An excerpt weighted towards active compounds, which were near 6.8% of everything screened.
# HSF-1 act: increases HSF-1 driven luciferase reporter signal. NIH3T3-HGL HSF-1 luciferase reporter, MG132, 8 h; 100% = twice DMSO control signal. activation, % at 9 µM. 1.7% of 300,000 active. AID 504408;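 active = mean replicate activation of at least 50% with a set share of replicates each reaching 50%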;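 also: 0% = median of the neutral control wells and 100% = twice that signal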
# ALR H2O2 inh: inhibitors of human sulfhydryl oxidase ALR | P55789 | purified ALR, DTT oxidation, H2O2 HRP-luminol luminescence | inhibition, % (concentration not given with the values) | 3.8% of 290,000 active | AID 485317;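 active = mean replicate inhibition above about 79%, with every replicate also reaching it, limit read from the data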
# Target sequence (P55789 whole entry, looked up): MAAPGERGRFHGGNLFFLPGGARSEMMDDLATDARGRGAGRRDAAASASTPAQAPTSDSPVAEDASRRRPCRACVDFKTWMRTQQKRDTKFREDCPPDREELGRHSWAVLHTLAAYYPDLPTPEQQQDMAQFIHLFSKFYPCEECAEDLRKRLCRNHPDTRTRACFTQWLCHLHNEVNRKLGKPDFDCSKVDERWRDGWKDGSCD
# PHOSPHO1 block: blocks human PHOSPHO1 phosphatase activity. recombinant PHOSPHO1, absorbance phosphatase assay. inhibition, % at 13.3 µM. 1.1% of 290,000 active. AID 1565. Q8TCT1; in the data active = inhibition above about 60%
# Target sequence (Q8TCT1 whole entry, looked up): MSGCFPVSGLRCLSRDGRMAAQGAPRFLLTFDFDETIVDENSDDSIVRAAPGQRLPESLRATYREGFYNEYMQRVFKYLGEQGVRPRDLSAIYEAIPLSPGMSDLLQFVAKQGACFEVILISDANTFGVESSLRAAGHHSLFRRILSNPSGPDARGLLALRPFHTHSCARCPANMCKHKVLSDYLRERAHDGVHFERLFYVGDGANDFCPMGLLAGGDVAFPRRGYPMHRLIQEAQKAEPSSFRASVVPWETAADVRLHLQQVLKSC
# HCV core dimer: blocks dimerization of HCV core protein | TR-FRET GST/Flag-core106 dimerization, 1536-well | inhibition, % at 5 µM | 0.33% of 300,000 active;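 active = inhibition above the mean of all tested compounds plus 3 SD, set per screening campaign, cut at about 45% in these data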
#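 Assay system: tagged HCV core106 pair (GST and Flag); medium: KF-containing HEPES buffer, pH 7.45, DTT, CHAPS, BSA; also added: Eu donor and XL665 acceptor anti-tag antibodies; dosing: 5 µM single dose; timing: compound-protein-antibody incubation 4 h at 22.5 °C; signal: TR-FRET 671 and 617 nm emission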
# HSF1 inh: HSF1 inhibition. NIH3T3-HGL HSE-luciferase, MG132-induced, luminescence 8 h; active compounds read low. activity change, negative = inhibition, % at 7.5 µM (by protocol). 0.77% of 300,000 active. AID 2098;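 active = more than half of replicate wells show activity change below -50%, luminescence cut by over half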;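 also: luciferase reports HSF-1 transcriptional activity via heat shock element; 0% = median of DMSO wells and -100% = zero luminescence signal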
# AI-2 QS mod: Vibrio harveyi AI-2 quorum sensing modulation. Vibrio harveyi JMH597 AI-2 luminescence/OD600 ratio, 9 h; active compounds read low; strain lacks LuxN and CqsS sensors; 0 = neutral-control median. activity change, % at 7.5 µM. 0.4% of 300,000 active. AID 2094; in the data active = activity change below about -75%, passing the limit was not always enough;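 also: luminescence divided by OD600 gain over 9 h not by final OD600 alone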
# * = called active by the depositor; ? = inconclusive; . = not tested or not shown.
SMILES,HSF-1 act,ALR H2O2 inh,PHOSPHO1 block,HCV core dimer,HSF1 inh,AI-2 QS mod
Cc1cc(C(=O)CSc2nc(N)cc(=O)[nH]2)c(C)n1CC1CCCO1 (stereo unspecified),.,3.6,.,.,.,.
Cc1cc([N+](=O)[O-])ccc1N1C(=O)c2ccc(C(=O)Nc3ccccc3C(=O)O)cc2C1=O,-5.7,97.5*,42.0,2.4,2.3,0.0
COC(=O)c1sc(-c2ccc(C(C)(C)C)cc2)cc1NC(=O)COCC(=O)O,12.3,97.7*,32.1,22.9,0.6,11.0
Cc1cccc(NC(=O)/C=C/c2ccc([N+](=O)[O-])s2)c1,-38.5,.,-0.8,-13.3,-47.0,14.0
Cc1ccc(CCC(=O)Nc2ccc(CC(=O)O)cc2)o1,3.4,5.9,29.5,-6.3,-8.1,12.4
Cc1ccc(N/N=C2\CCS(=O)(=O)c3sccc32)cc1,7.4,98.8*,-82.2,-2.7,9.6,16.1
COc1ccc(NC2CCCN(C(=O)c3cn(C)c4ccccc34)C2)cc1 (stereo unspecified),-8.8,99.3*,12.0,3.4,-1.3,16.9
COc1ccc(CCNC(=O)COc2ccc(S(=O)(=O)NC3CCCCC3)cc2Cl)cc1,41.7,1.0,63.3*,6.3,14.4,6.4
Nn1c(SCc2ccc(F)cc2)nnc1-c1cccnc1,62.1*,.,23.7,-1.7,31.5,-71.4
O=Cc1cccc(OC(=O)Nc2ccccc2)c1,17.8,-4.2,.,-2.0,-4.3,11.5
COCCCn1c(-c2ccc(S(=O)(=O)N3CCOCC3)cc2)csc1=Nc1ccccc1,-7.0,5.9,69.1*,-27.8,-4.6,49.5
Cc1ccc(OCC(=O)N(C)CC(=O)Nc2ccccc2Cl)c([N+](=O)[O-])n1,.,-3.3,.,.,.,.
Fc1ccccc1N1CCN(Cc2nc(-c3ccccc3)no2)CC1,-13.1,-16.7,5.5,3.8,-2.6,-7.6
COc1ccc(CCNC(=O)c2ccc3nc(-c4ccco4)c(-c4ccco4)nc3c2)cc1OC,.,-10.7,69.5*,57.4*,.,.
O=[N+]([O-])c1ccc2ccn(C3OCC(O)C(O)C3O)c2c1 (stereo unspecified),.,-2.3,28.7,-1.9,.,15.3
O=C1C=C(Nc2ccc(O)cc2)C(=O)c2ccccc21,64.4*,.,7.7,-35.5,57.9,21.2
CC1CCCC(NC(=O)COC(=O)c2cc(=O)[nH]c3ccccc23)C1C (stereo unspecified),.,-11.3,.,.,.,.
Cc1ccc(-c2nc(Cl)nc3ccccc23)cc1,-1.2,-28.5,-3.0,4.8,-7.5,-1.4
COc1ccc(NC(=O)CSc2nnc(Cc3ccc(C)cc3)c(=O)n2N)cc1OC,10.7,90.9*,.,-4.4,-0.3,8.2
COc1ccc(-n2c(SCc3cccnc3)nc3c(c2=O)SCC3)cc1OC,-13.2,.,12.3,.,-13.6,34.5
CC(C)(C)c1ccc(COC(=O)Nc2ccc(F)cc2)cc1,5.4,-22.8,1.0,14.2,-6.3,-50.7
COc1cccc(C(C[N+](=O)[O-])c2c(C)[nH]n(-c3ccccc3)c2=O)c1 (stereo unspecified),277.6*,-27.2,30.2,17.5,213.6,?
COc1ccc(C2=NN(c3nc(-c4ccc(CNC(C)=O)cc4)cs3)C(c3ccco3)C2)cc1 (stereo unspecified),9.1,99.0*,16.0,19.9,15.6,30.6
O=C(NCCCO)c1c(O)c2cccc3c2n(c1=O)CCC3,-18.4,.,22.9,-5.8,0.9,-4.7
O=C(Cc1ccccc1[N+](=O)[O-])NCc1ccc(Cl)cc1,25.7,-3.1,4.7,-3.0,16.2,29.1
SMILES,HSF-1 act,ALR H2O2 inh,PHOSPHO1 block,HCV core dimer,HSF1 inh,AI-2 QS mod
COc1ccc2c(c1OC)C(=O)N1N=C(c3ccccc3)CC21 (stereo unspecified),-1.4,0.5,21.5,0.1,11.8,23.9
CCc1ccc(C(O)(c2ccccc2OC)C(CN2CCOCC2)c2ccccc2)cc1 (stereo unspecified),-5.1,0.3,-14.1,3.3,-8.5,7.9
CC(C)(C)OC(=O)C[C@@H]1C/C=C\C[C@@H](CC(=O)NCCO)C(=O)NC[C@H](c2ccccc2)OC1=O,.,-4.4,.,.,.,.
COc1cc(Br)cc(CN2CCN(c3ncccn3)CC2)c1O,-8.2,98.4*,-8.2,.,3.2,14.6
Fc1cnc(Cl)nc1N1CCN(c2ccccc2)CC1,-7.8,98.8*,32.2,-4.2,5.0,-1.6
CCN1c2ccccc2NC2C1C(C(C)=O)C(=O)N2c1ccc(Cl)cc1 (stereo unspecified),47.0,-32.4,-9.6,9.4,16.6,6.6
Cc1cccc(Oc2ccc(N)cc2)c1,-22.3,98.0*,5.0,1.5,-15.7,-4.2

# Source: PubChem
